Reference: ChEMBL document CHEMBL5058577, “EUbOPEN Chemogenomics Library 2 (Multiplex)” (2022)

Tested on: Fibroblast
Assay: Multiplex assay against human fibroblast
Assay type: toxicity, cell-based
In short: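 Hoechst33342, BioTracker Green Microtubule Cytoskeleton Dye, MitoTracker Red and Annexin V Alexa Fluor 680 were added to live cells at seeding, and imaging on a CQ1 microscope at 37°C and 5% CO2 followed compound addition. Gating by CellPathfinder machine learning separated cells into Hoechst high-intensity objects or normal cells, then normal cells into healthy, pyknosed or fragmented nuclei, then pyknosed cells into mitotic or apoptotic. Per cents of healthy-nucleus cells are reported for the tubulin, mitochondrial-mass and membrane-permeability phenotypes.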

[1] = 12 h, 1 µM, compound concentration 1 uM, replicate 1
[2] = 12 h, 1 µM, compound concentration 1 uM, replicate 2
[3] = 12 h, 10 µM, compound concentration 10 uM, replicate 1
[4] = 12 h, 10 µM, compound concentration 10 uM, replicate 2
[5] = 24 h, 1 µM, compound concentration 1 uM, replicate 1
[6] = 24 h, 1 µM, compound concentration 1 uM, replicate 2
[7] = 24 h, 10 µM, compound concentration 10 uM, replicate 1
[8] = 24 h, 10 µM, compound concentration 10 uM, replicate 2
[9] = 48 h, 1 µM, compound concentration 1 uM, replicate 1
[10] = 48 h, 1 µM, compound concentration 1 uM, replicate 2
[11] = 48 h, 10 µM, compound concentration 10 uM, replicate 1
[12] = 48 h, 10 µM, compound concentration 10 uM, replicate 2

N#Cc1c(Oc2cccc(OS(=O)(=O)CCCC(F)(F)F)c2)cccc1C(F)(F)F
Population Apoptotic (%) [1]: 51%
Population Fragmented Nuclei (%) [1]: 13%
Population Healthy Nuclei (%) [1]: 63%
Population Hoechst High Intensity Objects (%) [1]: 2%
Population Membrane Permeable-Phenotype (%) [1]: 1%
Population Mitochondria Different-Phenotype (%) [1]: 7%
Population Mitotic Cells (%) [1]: 48%
Population Normal (%) [1]: 97%
Population Pyknosed Nuclei (%) [1]: 23%
Population Tubulin-Different-Phenotype (%) [1]: 38%
Total Cell Count [1]: 146
Population Apoptotic (%) [2]: 38%
Population Fragmented Nuclei (%) [2]: 27%
Population Healthy Nuclei (%) [2]: 48%
Population Hoechst High Intensity Objects (%) [2]: 7%
Population Membrane Permeable-Phenotype (%) [2]: 9%
Population Mitotic Cells (%) [2]: 61%
Population Normal (%) [2]: 92%
Population Pyknosed Nuclei (%) [2]: 24%
Population Tubulin-Different-Phenotype (%) [2]: 59%
Total Cell Count [2]: 148
Population Apoptotic (%) [3]: 31%
Population Fragmented Nuclei (%) [3]: 14%
Population Healthy Nuclei (%) [3]: 59%
Population Hoechst High Intensity Objects (%) [3]: 6%
Population Membrane Permeable-Phenotype (%) [3]: 1%
Population Mitochondria Different-Phenotype (%) [3]: 7%
Population Mitotic Cells (%) [3]: 68%
Population Normal (%) [3]: 93%
Population Pyknosed Nuclei (%) [3]: 26%
Population Tubulin-Different-Phenotype (%) [3]: 36%
Total Cell Count [3]: 180
Population Apoptotic (%) [4]: 66%
Population Fragmented Nuclei (%) [4]: 42%
Population Healthy Nuclei (%) [4]: 22%
Population Hoechst High Intensity Objects (%) [4]: 7%
Population Membrane Permeable-Phenotype (%) [4]: 13%
Population Mitochondria Different-Phenotype (%) [4]: 3%
Population Mitotic Cells (%) [4]: 33%
Population Normal (%) [4]: 92%
Population Pyknosed Nuclei (%) [4]: 35%
Population Tubulin-Different-Phenotype (%) [4]: 75%
Total Cell Count [4]: 138
Population Apoptotic (%) [5]: 50%
Population Fragmented Nuclei (%) [5]: 20%
Population Healthy Nuclei (%) [5]: 62%
Population Hoechst High Intensity Objects (%) [5]: 6%
Population Membrane Permeable-Phenotype (%) [5]: 1%
Population Mitochondria Different-Phenotype (%) [5]: 4%
Population Mitotic Cells (%) [5]: 50%
Population Normal (%) [5]: 93%
Population Pyknosed Nuclei (%) [5]: 17%
Population Tubulin-Different-Phenotype (%) [5]: 45%
Total Cell Count [5]: 148
Population Apoptotic (%) [6]: 54%
Population Fragmented Nuclei (%) [6]: 33%
Population Healthy Nuclei (%) [6]: 50%
Population Hoechst High Intensity Objects (%) [6]: 3%
Population Membrane Permeable-Phenotype (%) [6]: 5%
Population Mitochondria Different-Phenotype (%) [6]: 5%
Population Mitotic Cells (%) [6]: 45%
Population Normal (%) [6]: 96%
Population Pyknosed Nuclei (%) [6]: 16%
Population Tubulin-Different-Phenotype (%) [6]: 57%
Total Cell Count [6]: 147
Population Apoptotic (%) [7]: 44%
Population Fragmented Nuclei (%) [7]: 13%
Population Healthy Nuclei (%) [7]: 59%
Population Hoechst High Intensity Objects (%) [7]: 5%
Population Membrane Permeable-Phenotype (%) [7]: 4%
Population Mitochondria Different-Phenotype (%) [7]: 12%
Population Mitotic Cells (%) [7]: 55%
Population Normal (%) [7]: 94%
Population Pyknosed Nuclei (%) [7]: 27%
Population Tubulin-Different-Phenotype (%) [7]: 43%
Total Cell Count [7]: 174
Population Apoptotic (%) [8]: 61%
Population Fragmented Nuclei (%) [8]: 40%
Population Healthy Nuclei (%) [8]: 23%
Population Hoechst High Intensity Objects (%) [8]: 8%
Population Membrane Permeable-Phenotype (%) [8]: 18%
Population Mitochondria Different-Phenotype (%) [8]: 22%
Population Mitotic Cells (%) [8]: 38%
Population Normal (%) [8]: 91%
Population Pyknosed Nuclei (%) [8]: 36%
Population Tubulin-Different-Phenotype (%) [8]: 77%
Total Cell Count [8]: 127
Population Apoptotic (%) [9]: 60%
Population Fragmented Nuclei (%) [9]: 18%
Population Healthy Nuclei (%) [9]: 66%
Population Hoechst High Intensity Objects (%) [9]: 7%
Population Membrane Permeable-Phenotype (%) [9]: 1%
Population Mitochondria Different-Phenotype (%) [9]: 5%
Population Mitotic Cells (%) [9]: 40%
Population Normal (%) [9]: 92%
Population Pyknosed Nuclei (%) [9]: 14%
Population Tubulin-Different-Phenotype (%) [9]: 42%
Total Cell Count [9]: 145
Population Apoptotic (%) [10]: 38%
Population Fragmented Nuclei (%) [10]: 26%
Population Healthy Nuclei (%) [10]: 59%
Population Hoechst High Intensity Objects (%) [10]: 5%
Population Membrane Permeable-Phenotype (%) [10]: 13%
Population Mitochondria Different-Phenotype (%) [10]: 2%
Population Mitotic Cells (%) [10]: 61%
Population Normal (%) [10]: 94%
Population Tubulin-Different-Phenotype (%) [10]: 56%
Total Cell Count [10]: 133
Population Apoptotic (%) [11]: 52%
Population Fragmented Nuclei (%) [11]: 20%
Population Healthy Nuclei (%) [11]: 54%
Population Hoechst High Intensity Objects (%) [11]: 9%
Population Membrane Permeable-Phenotype (%) [11]: 2%
Population Mitochondria Different-Phenotype (%) [11]: 12%
Population Mitotic Cells (%) [11]: 47%
Population Normal (%) [11]: 90%
Population Pyknosed Nuclei (%) [11]: 24%
Population Tubulin-Different-Phenotype (%) [11]: 47%
Total Cell Count [11]: 172
Population Apoptotic (%) [12]: 59%
Population Fragmented Nuclei (%) [12]: 43%
Population Healthy Nuclei (%) [12]: 31%
Population Hoechst High Intensity Objects (%) [12]: 2%
Population Membrane Permeable-Phenotype (%) [12]: 23%
Population Mitochondria Different-Phenotype (%) [12]: 15%
Population Mitotic Cells (%) [12]: 40%
Population Normal (%) [12]: 97%
Population Pyknosed Nuclei (%) [12]: 25%
Population Tubulin-Different-Phenotype (%) [12]: 89%
Total Cell Count [12]: 150
